Test results from ChEMBL document CHEMBL3352014, “Effect of acyclic monoterpene alcohols and their derivatives on TRP channels” (Bioorg Med Chem Lett, 2014).

Experiments:
[1] = biological target: Transient receptor potential cation channel subfamily M member 8 (Rattus norvegicus) (UniProt Q8R455); assay: Agonist activity at rat TRPM8 expressed in HEK293 cells assessed as increase in intracellular Ca2+ concentration by Fluo-4-AM dye based spectrofluorimetry relative to ionomycin; assay type: cell-based
In short: (§1)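 Same stably transfected HEK293 Fluo-4 calcium assay: human TRPV1, rat TRPM8. Tyrode's buffer pH 7.4, 25 °C, ex 488/em 516 nm. Efficacy is the compound-evoked [Ca2+]i rise normalized to the maximal Ca2+ influx from 4 µM ionomycin. Means of at least 3 determinations.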

[2] = biological target: T1, Transient receptor potential cation channel subfamily A member 1 (Rattus norvegicus, UniProt Q6RI86); assay: Antagonist activity against rat TRPA1 expressed in HEK293 cells assessed as inhibition of AITC-induced increase in intracellular Ca2+ concentration by Fluo-4-AM dye based spectrofluorimetry; assay type: cell-based
[3] = biological target: Transient receptor potential cation channel subfamily M member 8 (Rattus norvegicus, UniProt Q8R455); assay: Antagonist activity against rat TRPM8 expressed in HEK293 cells assessed as inhibition of icilin-induced increase in intracellular Ca2+ concentration by Fluo-4-AM dye based spectrofluorimetry; assay type: cell-based
[4] = biological target: T2, Transient receptor potential cation channel subfamily V member 1 (Homo sapiens, UniProt Q8NER1); assay: Antagonist activity against human TRPV1 expressed in HEK293 cells assessed as inhibition of capsaicin-induced increase in intracellular Ca2+ concentration by Fluo-4-AM dye based spectrofluorimetry; assay type: cell-based
[5] = biological target: T1, Transient receptor potential cation channel subfamily A member 1; assay: Agonist activity at rat TRPA1 expressed in HEK293 cells assessed as increase in intracellular Ca2+ concentration by Fluo-4-AM dye based spectrofluorimetry; assay type: cell-based
[6] = biological target: T2, Transient receptor potential cation channel subfamily V member 1; assay: Agonist activity at human TRPV1 expressed in HEK293 cells assessed as increase in intracellular Ca2+ concentration by Fluo-4-AM dye based spectrofluorimetry; assay type: cell-based
In short: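 HEK293 stably expressing human TRPV1 or rat TRPM8, grown in EMEM with non-essential amino acids, 10% FBS, 2 mM glutamine, 37 °C, 5% CO2. Fluo-4-AM loaded 1 h at room temperature; cells in Tyrode's buffer pH 7.4, about 100,000 per stirred cuvette. Fluorescence (ex 488/em 516 nm) read at 25 °C before and after various compound concentrations. EC50 from sigmoidal variable-slope fit; at least 3 determinations.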

[7] = biological target: T2, Transient receptor potential cation channel subfamily V member 1; assay: Agonist activity at human TRPV1 expressed in HEK293 cells assessed as increase in intracellular Ca2+ concentration by Fluo-4-AM dye based spectrofluorimetry relative to ionomycin; assay type: cell-based; in short: as §1
[8] = biological target: Transient receptor potential cation channel subfamily A member 1 (Homo sapiens) (UniProt O75762); assay: Antagonist activity against TRPA1 (unknown origin) assessed as reduction in H2O2-induced receptor activation at 400 uM
[9] = biological target: T3, Transient receptor potential cation channel subfamily M member 8 (Homo sapiens, UniProt Q7Z2W7); assay: Agonist activity at TRPM8 (unknown origin)
[10] = biological target: T3, Transient receptor potential cation channel subfamily M member 8; assay: Agonist activity at TRPM8 (unknown origin) relative to untreated control

Transient receptor potential cation channel subfamily M member 8 (Rattus norvegicus), sequence (Q8R455 whole entry, looked up): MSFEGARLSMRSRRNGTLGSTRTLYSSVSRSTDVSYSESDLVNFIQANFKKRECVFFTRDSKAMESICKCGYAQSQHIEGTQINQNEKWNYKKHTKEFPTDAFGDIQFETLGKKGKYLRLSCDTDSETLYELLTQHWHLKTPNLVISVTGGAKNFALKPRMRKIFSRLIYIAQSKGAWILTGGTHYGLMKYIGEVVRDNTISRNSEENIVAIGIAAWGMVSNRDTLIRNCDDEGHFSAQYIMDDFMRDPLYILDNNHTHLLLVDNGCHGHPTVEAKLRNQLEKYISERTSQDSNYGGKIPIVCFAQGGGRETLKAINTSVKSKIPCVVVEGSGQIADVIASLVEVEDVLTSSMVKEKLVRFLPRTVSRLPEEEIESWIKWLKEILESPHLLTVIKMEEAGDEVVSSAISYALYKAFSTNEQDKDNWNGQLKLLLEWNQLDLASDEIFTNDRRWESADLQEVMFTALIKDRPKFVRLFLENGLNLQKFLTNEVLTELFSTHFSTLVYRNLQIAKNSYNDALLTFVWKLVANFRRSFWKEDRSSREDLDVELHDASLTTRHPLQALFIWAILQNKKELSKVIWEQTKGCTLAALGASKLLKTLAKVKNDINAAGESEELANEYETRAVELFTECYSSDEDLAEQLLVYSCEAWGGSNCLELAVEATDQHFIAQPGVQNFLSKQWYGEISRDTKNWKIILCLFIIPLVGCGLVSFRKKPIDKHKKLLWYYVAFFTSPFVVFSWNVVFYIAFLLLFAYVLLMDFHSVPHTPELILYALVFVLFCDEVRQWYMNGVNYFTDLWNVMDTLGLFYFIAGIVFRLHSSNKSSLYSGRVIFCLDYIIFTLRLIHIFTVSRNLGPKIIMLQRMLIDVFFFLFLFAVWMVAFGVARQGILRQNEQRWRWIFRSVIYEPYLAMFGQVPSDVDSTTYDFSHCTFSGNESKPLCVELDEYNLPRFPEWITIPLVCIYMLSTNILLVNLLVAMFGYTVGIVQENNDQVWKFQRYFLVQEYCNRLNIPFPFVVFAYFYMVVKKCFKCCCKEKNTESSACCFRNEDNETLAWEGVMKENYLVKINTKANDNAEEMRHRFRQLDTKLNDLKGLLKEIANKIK
Transient receptor potential cation channel subfamily M member 8 (Rattus norvegicus, UniProt Q8R455), sequence (Q8R455 whole entry): as the sequence (Q8R455 whole entry, looked up) above
T1 sequence (Q6RI86 whole entry): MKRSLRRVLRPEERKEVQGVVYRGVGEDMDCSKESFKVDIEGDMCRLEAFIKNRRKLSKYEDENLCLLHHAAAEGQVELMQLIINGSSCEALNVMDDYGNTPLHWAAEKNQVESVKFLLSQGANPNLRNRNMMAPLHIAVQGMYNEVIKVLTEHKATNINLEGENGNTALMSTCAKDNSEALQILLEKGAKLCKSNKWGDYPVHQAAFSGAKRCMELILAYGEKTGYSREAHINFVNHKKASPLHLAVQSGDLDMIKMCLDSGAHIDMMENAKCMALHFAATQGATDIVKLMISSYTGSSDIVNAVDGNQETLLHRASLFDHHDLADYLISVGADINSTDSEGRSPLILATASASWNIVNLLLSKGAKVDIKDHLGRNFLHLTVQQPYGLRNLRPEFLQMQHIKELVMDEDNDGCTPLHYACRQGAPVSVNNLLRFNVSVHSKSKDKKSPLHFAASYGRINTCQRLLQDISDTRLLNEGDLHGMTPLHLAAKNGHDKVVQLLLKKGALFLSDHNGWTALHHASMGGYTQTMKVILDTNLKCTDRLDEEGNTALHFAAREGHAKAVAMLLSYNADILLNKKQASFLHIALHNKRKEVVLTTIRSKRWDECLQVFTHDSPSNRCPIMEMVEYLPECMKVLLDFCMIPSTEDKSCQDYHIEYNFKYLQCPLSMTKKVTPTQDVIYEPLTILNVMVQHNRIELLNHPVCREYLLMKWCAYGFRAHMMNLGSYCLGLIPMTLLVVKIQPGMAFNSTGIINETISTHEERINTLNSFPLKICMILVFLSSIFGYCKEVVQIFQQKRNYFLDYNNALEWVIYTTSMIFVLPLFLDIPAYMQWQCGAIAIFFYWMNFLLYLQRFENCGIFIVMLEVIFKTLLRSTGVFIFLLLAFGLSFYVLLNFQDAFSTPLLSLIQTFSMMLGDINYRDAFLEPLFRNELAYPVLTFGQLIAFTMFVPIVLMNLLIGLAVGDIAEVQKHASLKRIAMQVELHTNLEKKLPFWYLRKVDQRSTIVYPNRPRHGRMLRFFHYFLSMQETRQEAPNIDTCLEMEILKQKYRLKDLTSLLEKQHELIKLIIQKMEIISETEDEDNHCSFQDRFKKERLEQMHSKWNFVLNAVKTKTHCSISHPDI
T2 sequence (Q8NER1 whole entry): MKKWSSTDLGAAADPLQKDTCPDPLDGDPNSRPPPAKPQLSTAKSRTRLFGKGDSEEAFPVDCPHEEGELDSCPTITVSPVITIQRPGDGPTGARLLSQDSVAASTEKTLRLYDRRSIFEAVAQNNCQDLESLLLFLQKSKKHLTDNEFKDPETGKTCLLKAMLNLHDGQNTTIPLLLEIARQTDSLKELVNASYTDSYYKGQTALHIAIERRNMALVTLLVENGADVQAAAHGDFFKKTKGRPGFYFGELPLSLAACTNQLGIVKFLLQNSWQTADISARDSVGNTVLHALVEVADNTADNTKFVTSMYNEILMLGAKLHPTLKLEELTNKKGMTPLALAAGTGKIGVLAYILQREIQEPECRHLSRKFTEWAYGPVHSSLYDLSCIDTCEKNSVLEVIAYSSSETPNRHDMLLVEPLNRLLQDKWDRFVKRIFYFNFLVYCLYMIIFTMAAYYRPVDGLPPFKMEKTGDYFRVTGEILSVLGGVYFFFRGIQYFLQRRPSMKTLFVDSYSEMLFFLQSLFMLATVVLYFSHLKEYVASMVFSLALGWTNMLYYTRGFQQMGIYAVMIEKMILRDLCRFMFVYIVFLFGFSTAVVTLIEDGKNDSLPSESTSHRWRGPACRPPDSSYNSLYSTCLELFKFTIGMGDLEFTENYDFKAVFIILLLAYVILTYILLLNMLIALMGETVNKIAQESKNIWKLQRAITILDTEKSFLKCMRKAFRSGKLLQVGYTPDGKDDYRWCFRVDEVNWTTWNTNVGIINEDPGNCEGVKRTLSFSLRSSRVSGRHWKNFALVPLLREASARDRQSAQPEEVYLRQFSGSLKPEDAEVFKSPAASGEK
Transient receptor potential cation channel subfamily A member 1 (Homo sapiens), sequence (O75762 whole entry): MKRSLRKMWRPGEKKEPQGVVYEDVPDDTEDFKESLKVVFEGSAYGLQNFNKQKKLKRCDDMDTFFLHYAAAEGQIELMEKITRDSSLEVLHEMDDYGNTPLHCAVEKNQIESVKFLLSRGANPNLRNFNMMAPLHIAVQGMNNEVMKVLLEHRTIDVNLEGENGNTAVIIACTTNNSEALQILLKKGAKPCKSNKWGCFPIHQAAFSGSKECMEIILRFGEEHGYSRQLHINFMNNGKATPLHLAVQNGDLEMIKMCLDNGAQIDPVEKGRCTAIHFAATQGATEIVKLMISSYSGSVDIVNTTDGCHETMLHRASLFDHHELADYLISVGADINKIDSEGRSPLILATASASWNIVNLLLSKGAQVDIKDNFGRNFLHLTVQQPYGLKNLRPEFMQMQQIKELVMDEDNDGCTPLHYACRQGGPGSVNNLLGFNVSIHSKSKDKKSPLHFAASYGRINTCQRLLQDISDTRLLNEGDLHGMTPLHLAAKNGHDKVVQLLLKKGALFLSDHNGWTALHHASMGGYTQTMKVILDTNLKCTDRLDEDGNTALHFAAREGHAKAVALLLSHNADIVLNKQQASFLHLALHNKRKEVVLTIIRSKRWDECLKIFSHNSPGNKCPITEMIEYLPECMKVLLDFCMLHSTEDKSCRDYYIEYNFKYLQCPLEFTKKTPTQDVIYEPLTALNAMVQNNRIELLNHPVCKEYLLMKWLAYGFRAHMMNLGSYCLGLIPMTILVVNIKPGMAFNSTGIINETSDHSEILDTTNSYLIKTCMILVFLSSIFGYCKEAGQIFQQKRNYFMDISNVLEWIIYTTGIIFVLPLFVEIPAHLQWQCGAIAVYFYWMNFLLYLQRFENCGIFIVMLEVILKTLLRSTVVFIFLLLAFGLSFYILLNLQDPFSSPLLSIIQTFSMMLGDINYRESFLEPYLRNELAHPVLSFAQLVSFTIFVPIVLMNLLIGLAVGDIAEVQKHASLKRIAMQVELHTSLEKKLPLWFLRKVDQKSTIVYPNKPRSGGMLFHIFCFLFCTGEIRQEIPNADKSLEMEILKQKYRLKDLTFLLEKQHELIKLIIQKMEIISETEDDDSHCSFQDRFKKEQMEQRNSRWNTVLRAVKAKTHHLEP

| Efficacy [1] | IC50 [2] | IC50 [3] | IC50 [4] | EC50 [5] | EC50 [6] | Efficacy [7] | inhibition [8] | EC50 [9] | Efficacy [10] | SMILES |
| --- | --- | --- | --- | --- | --- | --- | --- | --- | --- | --- |
| < 10% | 0.57 µM | > 100 µM | 76.8 µM | 0.092 µM | 8.7 µM | 21.9% | – | – | – | CC(C)=CCC/C(C)=C/CNC(=O)Nc1ccc(C(C)(C)C)cc1 |
| < 10% | 0.13 µM | > 100 µM | > 100 µM | 0.12 µM | – | < 10% | – | – | – | CC(C)=CCC/C(C)=C/COC(=O)Cc1ccc(Cl)cc1 |
| < 10% | 0.26 µM | 9.7 µM | > 100 µM | 0.14 µM | – | < 10% | – | – | – | COc1ccc(CC(=O)OC/C=C(/C)CCC=C(C)C)cc1 |
| < 10% | 0.17 µM | > 100 µM | > 100 µM | 0.39 µM | 4 µM | 27.7% | – | – | – | CC(C)=CCC/C(C)=C/COC(=O)CCc1ccccc1 |
| < 10% | – | 0.83 µM | > 100 µM | – | – | < 10% | – | – | – | CC(C)=CCCC(C)CCOC(=O)Cc1ccc(Cl)cc1 (configuration not stated) |
| < 10% | 0.34 µM | > 100 µM | > 100 µM | 0.26 µM | – | < 10% | – | – | – | CC(C)=CCC/C(C)=C\COC(=O)c1ccc(C#N)cc1 |
| < 10% | – | 5.8 µM | > 100 µM | – | – | < 10% | – | – | – | CC(C)=CCC/C(C)=C/COC(=O)Cc1ccc(C)cc1 |
| < 10% | 1 µM | > 100 µM | > 100 µM | 0.33 µM | 6 µM | 17.6% | – | – | – | CC(C)=CCC/C(C)=C/COC(=O)c1ccc(C)cc1 |
| < 10% | 0.38 µM | > 100 µM | > 100 µM | 0.51 µM | 8 µM | 13.2% | – | – | – | COc1ccc(CC(=O)OC/C=C(\C)CCC=C(C)C)cc1 |
| < 10% | 0.29 µM | > 100 µM | 74.6 µM | 0.041 µM | 7.8 µM | 24% | – | – | – | CC(C)=CCC/C(C)=C\COC(=O)Nc1ccc(C(C)(C)C)cc1 |
| < 10% | 1.4 µM | > 100 µM | > 100 µM | 2.4 µM | – | < 10% | – | – | – | CC(C)=CCC/C(C)=C/COC(=O)c1cccc(C)c1 |
| < 10% | 0.87 µM | > 100 µM | > 100 µM | 0.28 µM | – | < 10% | – | – | – | CC(C)=CCCC(C)CCOC(=O)c1ccc(C)cc1 (configuration not stated) |
| < 10% | 0.34 µM | > 100 µM | > 100 µM | 0.16 µM | – | < 10% | – | – | – | CC(C)=CCCC(C)CCOC(=O)CCc1ccccc1 (configuration not stated) |
| < 10% | > 100 µM | > 100 µM | > 100 µM | 11.9 µM | – | < 10% | – | – | – | CC(C)=CCC/C(C)=C/COC(=O)c1cc(C(F)(F)F)cc(C(F)(F)F)c1 |
| < 10% | 20.7 µM | > 100 µM | > 100 µM | 13.3 µM | – | < 10% | – | – | – | CC(=O)OC/C=C(/C)CCC=C(C)C [NERYL ACETATE] |
| < 10% | 4.4 µM | 30 µM | 15.7 µM | 2.65 µM | 8.9 µM | 50.1% | – | – | – | CC(C)=CCC/C(C)=C\CNC(=O)NC1CCCCC1 |
| < 10% | – | 2.4 µM | > 100 µM | – | – | < 10% | – | – | – | CC(C)=CCCC(C)CCOC(=O)Cc1ccc(C)cc1 (configuration not stated) |
| < 10% | 0.94 µM | > 100 µM | > 100 µM | 0.1 µM | – | < 10% | – | – | – | CC(C)=CCC/C(C)=C\COC(=O)Cc1cccc(I)c1 |
| < 10% | 11.8 µM | > 100 µM | 9.9 µM | 4.9 µM | 4.8 µM | 36% | – | – | – | CC(C)=CCC/C(C)=C/CNC(=O)NC1CCCCC1 |
| < 10% | – | 0.28 µM | > 100 µM | – | – | < 10% | – | – | – | CC(C)=CCC/C(C)=C\COC(=O)Cc1ccc(C)cc1 |

| Efficacy [1] | IC50 [2] | IC50 [3] | IC50 [4] | EC50 [5] | EC50 [6] | Efficacy [7] | inhibition [8] | EC50 [9] | Efficacy [10] | SMILES |
| --- | --- | --- | --- | --- | --- | --- | --- | --- | --- | --- |
| < 10% | > 100 µM | > 100 µM | > 100 µM | 12.2 µM | – | < 10% | 70% | – | – | CC(=O)OCCC(C)CCC=C(C)C (configuration not stated) [CITRONELLYL ACETATE] |
| < 10% | 0.11 µM | 1.2 µM | > 100 µM | 0.093 µM | – | < 10% | – | – | – | CC(C)=CCC/C(C)=C\COC(=O)c1ccc(C)cc1 |
| < 10% | 0.11 µM | 0.29 µM | > 100 µM | 0.11 µM | – | < 10% | – | – | – | CC(C)=CCC/C(C)=C\COC(=O)CCc1ccccc1 |
| < 10% | 0.18 µM | > 100 µM | > 100 µM | 0.081 µM | – | < 10% | – | – | – | CC(C)=CCC/C(C)=C\COC(=O)Cc1ccc2ccccc2c1 |
| < 10% | 0.94 µM | 2.2 µM | 0.53 µM | 1 µM | 0.43 µM | 57.9% | – | – | – | CC(C)=CCC/C(C)=C\CNC(=O)Cc1ccc(Cl)cc1 |
| < 10% | > 100 µM | > 100 µM | > 100 µM | – | – | < 10% | – | 5900 µM | 28% | CC(C)=CCC/C(C)=C/CO [GERANIOL] |
| < 10% | > 100 µM | > 100 µM | > 100 µM | 11.7 µM | – | < 10% | – | – | – | CC(C)=CCC/C(C)=C\CO [NEROL] |
| < 10% | 0.029 µM | > 100 µM | > 100 µM | 0.018 µM | 6.5 µM | 15.8% | – | – | – | CC(C)=CCC/C(C)=C\CNC(=O)Oc1ccc(C(C)(C)C)cc1 |
| < 10% | 1.4 µM | 3.8 µM | 0.89 µM | 1.2 µM | 1.1 µM | 57.5% | – | – | – | CC(C)=CCC/C(C)=C/CNC(=O)Cc1ccc(Cl)cc1 |
| < 10% | 21.2 µM | > 100 µM | > 100 µM | 25.8 µM | – | < 10% | – | – | – | CC(=O)OC/C=C(\C)CCC=C(C)C [GERANYL ACETATE] |
| < 10% | 0.48 µM | > 100 µM | 0.71 µM | 0.61 µM | 2.5 µM | 21.2% | – | – | – | CC(C)=CCC/C(C)=C/CNC(=O)Nc1cccc(Cl)c1 |
| < 10% | 0.73 µM | > 100 µM | > 100 µM | 0.48 µM | – | < 10% | – | – | – | CC(C)=CCC/C(C)=C/COC(=O)c1ccc(C#N)cc1 |
| < 10% | 0.038 µM | 86.5 µM | 92.3 µM | 0.045 µM | 10.7 µM | 22.4% | – | – | – | CC(C)=CCC/C(C)=C/CNC(=O)Oc1ccc(C(C)(C)C)cc1 |
| < 10% | 7.4 µM | 5.5 µM | > 100 µM | 7.5 µM | 16.2 µM | 10.5% | – | – | – | CC(C)=CCC/C(C)=C/CNC(=O)CCc1ccccc1 |
| < 10% | 0.013 µM | 0.75 µM | > 100 µM | 0.016 µM | – | < 10% | – | – | – | CC(C)=CCC/C(C)=C\COC(=O)Cc1ccc(Cl)cc1 |
| < 10% | 0.41 µM | 0.71 µM | 0.38 µM | 0.43 µM | 1.7 µM | 20.1% | – | – | – | CC(C)=CCC/C(C)=C\CNC(=O)Nc1cccc(Cl)c1 |
| < 10% | 0.14 µM | 30.8 µM | > 100 µM | 0.14 µM | – | < 10% | – | – | – | CC(C)=CCC/C(C)=C\COC(=O)c1cccc(C)c1 |
| < 10% | > 100 µM | > 100 µM | > 100 µM | > 100 µM | – | < 10% | – | – | – | CC(C)=CCCC(C)CCO (racemic) [CITRONELLOL] |
| < 10% | 13.9 µM | 2.2 µM | > 100 µM | 6.6 µM | – | < 10% | – | – | – | CC(C)=CCC/C(C)=C\CNC(=O)CCc1ccccc1 |
